According to ChEMBL document CHEMBL1649113, “Efficacy of the combination of tachyplesin III and clarithromycin in rat models of Escherichia coli sepsis” (Antimicrob Agents Chemother, 2008):
In brackets after ≈: the same amount, converted by molar mass. Activity calls are given as the source filed them. The rule behind the calls is not given here. Bridge positions count the residues as written; N and C are the ends. Peptide text beside a SMILES is read from it.

Experiments:
Escherichia coli [1] = assay: Antibacterial activity against Escherichia coli ATCC 25922 by CLSI method; format: functional
Method in brief: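 Broth MIC by CLSI (NCCLS M7-A6) dilution method, run in triplicate.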

Escherichia coli [2] = assay: Antibacterial activity against Escherichia coli ATCC 25922 by CLSI method in presence of 2 mg/L tachyplesin 3; format: functional
Method in brief: (§1)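 Permeabilisation assay: 1 × 10^5 CFU added to twofold clarithromycin dilutions (1,000–0.5 μg/ml) in Iso-Sensitest broth, with or without peptide. Clarithromycin MIC compared with and without peptide. The lowest peptide level needed for sensitivity to 30 μg/ml clarithromycin was also determined.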

Escherichia coli [3] = assay: Antibacterial activity against Escherichia coli by CLSI method in presence of 2 mg/L tachyplesin 3; format: functional, organism-based; method in brief: as §1
Escherichia coli [4] = assay: Antibacterial activity against 1x10^9 CFU Escherichia coli ATCC 25922 infected Wistar rat assessed as rat mortality at 60 mg/kg, iv administered immediately after bacterial challenge measured 72 hrs postinfection (Rvb mortality = 100%); format: functional
Escherichia coli [5] = assay: Antibacterial activity against 1x10^9 CFU Escherichia coli ATCC 25922 infected Wistar rat assessed as rat bacterial count in peritoneal fluid at 50 mg/kg, iv administered immediately after bacterial challenge measured 72 hrs postinfection (Rvb= 8.86 logCFU/ml); format: functional
Method in brief: (§2)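 Male Wistar rats (3–5 months, 300–400 g) under ketamine/xylazine anaesthesia, inoculated i.p. with 1 × 10^9 CFU log-phase E. coli ATCC 25922 in 1 ml saline. Drug given immediately after challenge; saline controls; 15 rats per group. Survivors killed at end of 72 h. Peritoneal lavage with 10 ml saline, plated on blood agar at 35°C for 48 h, aerobic and anaerobic. Detection limit ≤2 log10 CFU/ml. Mean ± SD.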

Rattus norvegicus [6] = assay: Toxicity in Wistar rat assessed as effect on physiological parameters at 1 mg/kg, iv; format: organism-based; design: dose 1 mg/kg, route intravenous; settings: in vivo
Method in brief: (§3)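 Rats receiving the peptide were watched for local inflammation, anorexia, weight loss, diarrhoea, fever and behavioural change. A separate uninfected group given 1 mg/kg peptide was monitored for temperature, pulse, blood pressure, respiration and oxygenation.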

Escherichia coli [7] = assay: Antibacterial activity against Escherichia coli clinical isolates by CLSI method in presence of 2 mg/L tachyplesin 3; format: functional; method in brief: as §1
Escherichia coli [8] = assay: Antibacterial activity against Escherichia coli ATCC 25922 assessed as inhibition of bacterial growth at 4 mg/L; format: functional, organism-based
Rattus norvegicus [9] = assay: Decrease in TNF-alpha level in plasma of Escherichia coli serotype 0111:B4 infected Wistar rat at 1 mg/kg, iv administered immediately after LPS challenge; format: functional, organism-based; design: dose 1 mg/kg
Method in brief: (§4)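 Anaesthetised male Wistar rats (15 per group) given 1.0 mg E. coli 0111:B4 LPS i.p. in 500 μl saline, treated immediately; saline controls. Tail-vein blood sampled into EDTA at 0, 2, 6, 12 and 36 h. Endotoxin by Limulus amebocyte lysate: plasma twofold diluted, heated 5 min at 75°C, read against a 0–0.5 EU/ml standard curve. TNF-α by sandwich ELISA at 450 nm, in duplicate, lower limit 0.05 ng/ml.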

Rattus norvegicus [10] = assay: Decrease in endotoxin level in plasma of Escherichia coli serotype 0111:B4 infected Wistar rat at 1 mg/kg, iv administered immediately after LPS challenge; format: functional, organism-based; design: dose 1 mg/kg; method in brief: as §4
Escherichia coli [11] = assay: Antibacterial activity against Escherichia coli ATCC 25922 by CLSI method in presence of clarithromycin; format: functional
Escherichia coli [12] = assay: Antibacterial activity against Escherichia coli ATCC 25922 assessed as bacterial count after 24 hrs; format: functional
Escherichia coli [13] = assay: Antibacterial activity against 1x10^9 CFU Escherichia coli ATCC 25922 infected Wistar rat assessed as rat mortality at 1 mg/kg, iv administered immediately after bacterial challenge measured 72 hrs postinfection (Rvb mortality = 100%); format: functional
Escherichia coli [14] = assay: Antibacterial activity against 1x10^9 CFU Escherichia coli ATCC 25922 infected Wistar rat assessed as rat bacterial count in peritoneal fluid at 1 mg/kg, iv administered immediately after bacterial challenge measured 72 hrs postinfection (Rvb= 8.86 logCFU/ml); format: functional; method in brief: as §2
Rattus norvegicus [15] = assay: Toxicity in Wistar rat assessed as occurrence of adverse events at 1 mg/kg, iv; format: organism-based; design: dose 1 mg/kg, route intravenous; settings: in vivo; method in brief: as §3
Escherichia coli [16] = assay: Antibacterial activity against Escherichia coli ATCC 25922 by CLSI method in presence of tachyplesin 3; format: functional

CC[C@H]1OC(=O)[C@H](C)[C@@H](O[C@H]2C[C@@](C)(OC)[C@@H](O)[C@H](C)O2)[C@H](C)[C@@H](O[C@@H]2O[C@H](C)C[C@H](N(C)C)[C@H]2O)[C@](C)(OC)C[C@@H](C)C(=O)[C@H](C)[C@@H](O)[C@]1(C)O [CLARITHROMYCIN]
MIC (Escherichia coli [1]): 128 µg/mL (≈ 171 µM) | MIC (Escherichia coli [2]): 32 µg/mL | inhibition (Escherichia coli [3]): Active | Activity (Escherichia coli [4]): 66.6% | log10CFU/ml (Escherichia coli [5]): 6.68 | Activity (Rattus norvegicus [6]): Non-toxic | MIC (Escherichia coli [7]): 32 µg/mL

CC[C@H](C)[C@H](NC(=O)CNC(=O)[C@H](CCCNC(=N)N)NC(=O)[C@H](Cc1ccc(O)cc1)NC(=O)[C@H](CS)NC(=O)[C@@H](NC(=O)[C@H](CCCNC(=N)N)NC(=O)[C@H](Cc1ccccc1)NC(=O)[C@H](CS)NC(=O)[C@H](Cc1c[nH]c2ccccc12)NC(=O)[C@@H](N)CCCCN)C(C)C)C(=O)N[C@@H](CS)C(=O)N[C@@H](Cc1ccc(O)cc1)C(=O)N[C@@H](CCCNC(=N)N)C(=O)N[C@@H](CCCCN)C(=O)N[C@@H](CS)C(=O)N[C@@H](CCCNC(=N)N)C(N)=O (H-KWCFRVCYRGICYRKCR-NH2)
inhibition (Escherichia coli [8]): Active | Activity (Rattus norvegicus [9]): Active | Activity (Rattus norvegicus [10]): Active

CC[C@H](C)[C@@H]1NC(=O)CNC(=O)[C@H](CCCNC(=N)N)NC(=O)[C@H](Cc2ccc(O)cc2)NC(=O)[C@@H]2CSSC[C@H](NC1=O)C(=O)N[C@@H](Cc1ccc(O)cc1)C(=O)N[C@@H](CCCNC(=N)N)C(=O)N[C@@H](CCCCN)C(=O)N[C@H](C(=O)N[C@@H](CCCNC(=N)N)C(N)=O)CSSC[C@H](NC(=O)[C@H](Cc1c[nH]c3ccccc13)NC(=O)[C@@H](N)CCCCN)C(=O)N[C@@H](Cc1ccccc1)C(=O)N[C@@H](CCCNC(=N)N)C(=O)N[C@@H](C(C)C)C(=O)N2 [TACHYPLESIN III] (H-KWCFRVCYRGICYRKCR-NH2; disulfide 3-16, 7-12)
fractional inhibitory concentration index (FICI) (Escherichia coli [11]): 0.385 | CFU (Escherichia coli [12]): 5.65 ×10⁶ /ml | Activity (Escherichia coli [13]): 33.3% | log10CFU/ml (Escherichia coli [14]): 4.46 | Activity (Rattus norvegicus [15]): Non-toxic | fractional inhibitory concentration index (FICI) (Escherichia coli [16]): 0.385
